# Compound activity deposited in PubChem BioAssay by Broad Institute.
# Env fusion inh: inhibitors of HIV-1 Env-driven cell-cell fusion, primary screen, HeLa-JRFL effector, CEM21 target cells, luciferase; inhibition, % at 12.3 µM; AID 651610, 2012; hit rate 1.1% among 360,000;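 active = mean replicate inhibition score of at least 50 and every replicate individually at or above 50; inconclusive = only one of the two criteria met; inactive = mean below 50 and not all replicates reaching 50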;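 note: 0% = plate neutral controls and 100% = maraviroc near 300 nM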
# PGC1a acetyl inh: inhibitors of PGC1a acetylation signal, primary screen, cell-based, U2OS, AlphaScreen, inhibitor mode | hit rate 0.17% among 350,000 | AlphaScreen anti-acetyl-lysine; with virally co-expressed GCN5 acetyltransferase | inhibition, % at 15.6 µM;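 active = every replicate shows inhibition of at least 40%; inconclusive = mean inhibition at least 40% but some replicate below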;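 note: 0% = neutral control wells and 100% = positive control wells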
# Ecoli rRNA inh: reduced GFP signal of wild-type E. coli, primary screen, bacterial rRNA inhibitor project, GFP/RFP fluorescence, OD600, single point; E. coli WT GFP vs humanized-ribosome RFP mutants, 24 h; active compounds read low; DMSO median 0, no signal -100; GFP signal change (wild-type ribosome), % (no concentration beside the values); hit rate 1.6% among 350,000;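 active = significant combined selectivity score with lowered wild-type GFP, culture density cut under 30%, mutant RFP and density less affected; inactive = any of these conditions unmet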
# FN deposit inh: inhibitors of fibronectin matrix deposition, primary screen, AH1F cells, Alexa488-fibronectin fluorescence, plate reader; AH1F fibroblasts, overnight; inhibition, % at 12.6 µM; hit rate 0.086% among 350,000;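 active = mean inhibition across replicates of 30% or more, regardless of how many single replicates reach that level; inconclusive = mean under 30% yet at least half of replicates reach 30%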;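 note: positive control wells lacked labelled fibronectin entirely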
#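 Assay system: AH1F fibroblasts / Quantity: 10000 cells per well / Medium: DMEM plus 2% serum, read in PBS / Reagent: labelled fibronectin 24 nM / Dosing: single dose, pinned / Times: 1 h cell attachment, overnight exposure to compound and label / Signal: fluorescence, ex 485 nm, em 525 nm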
# PglD inh: C. jejuni PglD acetyltransferase inhibitors, primary screen, biochemical, DTNB colorimetric, single point | purified PglD enzyme, DTNB colorimetric CoA detection | inhibition, % at 12.5 µM | hit rate 0.098% among 360,000 | AID 602405, 2012; in the data active = inhibition above about 16%, passing the limit was not always enough; inconclusive = no clear call, values can overlap the other calls
# DENV2 CPE: inhibitors of DENV2 cytopathic effect, primary screen, cell-based, plate reader, single concentration. DENV2-infected cells, cytopathic effect rescue. CPE inhibition, % at 9.99 µM. hit rate 1.7% among 350,000. AID 651640, 2012; in the data active = CPE inhibition above about 20%, passing the limit was not always enough; inconclusive = no clear call, values can overlap the other calls; tested in BHK-21 cells;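 note: 0% = median of neutral control wells and 100% = median of positive control wells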
# * hit, by the source's call; ? = inconclusive; . = not tested or not shown; [ ] = dose if it differs, or a comment. Hits are enriched below; roughly 3.5% of the tested compounds scored in any of these assays.
SMILES,Env fusion inh,PGC1a acetyl inh,Ecoli rRNA inh,FN deposit inh,PglD inh,DENV2 CPE
Cc1ccc(Cn2ccsc2=NC(=O)COC(=O)c2ccc(O)cc2O)cc1,-9.9,.,-25.5*,-3.7,6.4,-6.1
NS(=O)(=O)c1cccc(NC(=O)CSc2nnc(-c3ccccc3F)n2C2CC2)c1,7.1,5.4,-29.2*,3.4,-3.3,-0.5
Cc1noc(C)c1S(=O)(=O)Nc1ccc2c(c1)C(=O)N([C@@H](C)CO)C[C@H](C)[C@@H](CN(C)C(=O)Nc1ccc(C(F)(F)F)cc1)OCCCC[C@@H](C)O2,22.6[16.7 µM],6.5,5.4,.,-1.5,20.0
CN1C(=O)c2cc(NC(=O)c3cccc(F)c3)ccc2OC[C@H]2O[C@@H](CC(=O)N3CCc4ccccc4C3)CC[C@@H]21,.,-6.4,-26.2*,12.7,-3.4,6.0
CCN(CC)CCN(C(=O)c1c(F)cccc1F)c1nc2cc(C)cc(C)c2s1,28.2,.,-31.4*,-4.9,.,-4.5
O=C(CCc1nc2ccccc2s1)OCC(=O)c1ccc[nH]1,-6.0,4.9,-26.9*,-1.5,0.0,4.1
COc1ccc(CNC(=O)CCc2nnc3ccc(NCCCN4CCCC4=O)nn23)cc1,-2.6,9.6,3.3,-9.1,-1.6,1.7
O=C(CN1CCOCC1)NCC[C@@H]1CC[C@H](NC(=O)c2ccc3c(c2)OCO3)[C@@H](CO)O1,-8.2[16.7 µM],10.9,2.8,9.2,0.4,22.0*
O=C(Cc1ccccc1)NNC(=S)Nc1ccccc1,-14.8,-6.0,-2.6,2.2,.,-11.6
C[C@@H]1CCCCO[C@@H](CN(C)Cc2ccc(Cl)c(Cl)c2)[C@H](C)CN([C@@H](C)CO)C(=O)c2cc(NC(=O)Nc3ccc(F)cc3)ccc2O1,31.1[16.7 µM],-34.9,4.9,.,-9.0,.
C[C@H]1CN([C@@H](C)CO)C(=O)Cc2cc(NS(C)(=O)=O)ccc2O[C@H]1CN(C)Cc1ccc(-c2ccccc2)cc1,2.4[16.7 µM],-7.6,-54.3,.,5.2,0.2
C[C@H](CO)N1C[C@H](C)[C@H](CN(C)C(=O)Nc2cccc3ccccc23)Oc2c(NS(=O)(=O)c3ccc(Cl)cc3)cccc2C1=O,-10.0[16.7 µM],-1.8,0.7,.,0.8,-3.9
CNC(=O)c1cc(Oc2ccc(NC(=O)Nc3ccc(Cl)c(C(F)(F)F)c3)cc2)ccn1,62.3*,6.8,-53.2,10.8,1.4,-8.8
COc1ccc(NC(=O)Nc2ccc3c(c2)C(=O)N([C@H](C)CO)C[C@@H](C)[C@H](CN(C)C(=O)Cc2ccccc2)OCCCC[C@@H](C)O3)cc1,1.1[16.7 µM],7.0,0.8,.,0.7,30.0*
Cc1noc(C)c1NC(=O)N(C)C[C@@H]1Oc2c(NS(=O)(=O)c3cccs3)cccc2C(=O)N([C@H](C)CO)C[C@@H]1C,.,7.7,-0.6,0.0,1.3,3.2
CN1c2ccc(-c3ccc(C#N)cc3)cc2[C@H]2[C@H](CCN2S(=O)(=O)c2cccc(F)c2)[C@@H]1CO,.,24.0,-5.6,11.7,-0.8,3.3
CCCN1C[C@H](C)[C@@H](OC)CN(C)C(=O)c2cc(NC(=O)C3CCOCC3)ccc2OC[C@H]1C,0.3[16.7 µM],-4.8,2.7,7.2,-1.1,-0.2
C/C(=N\Nc1nc(C)cc(C)n1)c1ccc(N2CCOCC2)cc1,-5.1,.,5.8,0.8,.,-2.6
CN1CCCCN2[C@@H](CO)[C@@H](c3ccc(/C=C/c4ccccc4)cc3)[C@@H]2C1,.,-25.1,0.6,.,2.5,-34.0
Cn1c(CS(=O)Cc2c(Cl)cccc2Cl)nnc1SCc1ccc(Cl)cc1 (stereo not drawn),62.0*,9.9,.,8.9,.,.
CCCNC(=O)Nc1ccc2c(c1)OC[C@H](C)N(Cc1ccccc1)C[C@@H](C)[C@@H](OC)CN(C)C2=O,.,7.3,-2.6,-5.2,-1.8,-12.0
CSc1nc(Cl)cc(Nc2ccccc2N)n1,78.7*,-4.6,-23.4*,4.1,-2.0,.
CC1(C)Cc2c(ccc3ccccc23)C(=O)N1,79.7*,32.5,.,.,-3.1,.
CN1[C@H](C(=O)Nc2nccs2)[C@@H](CO)[C@@H]2Cn3c(ccc(/C=C/c4ccccc4)c3=O)[C@@H]21,.,.,-2.7,.,2.0,-5.5
COc1ccc(NC(=O)c2cc(CC(C)C)nc3ccccc23)cc1,77.6*,-13.1,-7.0,-3.9,4.4,-4.1
SMILES,Env fusion inh,PGC1a acetyl inh,Ecoli rRNA inh,FN deposit inh,PglD inh,DENV2 CPE
C=C(C)Cn1c2ccc(NC(=O)NCC)cc2c(=O)n1C,-51.5,-4.7,5.4,7.8,-5.2,3.1
CCN1CCN(c2ccc(NC(=O)c3ccc([N+](=O)[O-])o3)cc2Cl)CC1,-435.1,.,-37.7*,-18.8,.,-1.2
COc1ccc2c3c([nH]c2c1)[C@H](CO)N(C(=O)C1CCC1)CC31CN(C(=O)c2ccncc2)C1,.,.,-1.7,.,.,-4.0
CCOC(=O)N1CCN(CCC(=O)Nc2ccc(Br)c(C)c2)CC1,-4.7,-4.7,-22.7*,13.1,.,1.0
CCc1ccc([C@@H]2CC=C(C(=O)O)[C@H](c3ccc(C(C)(C)C)cc3)N2S(=O)(=O)c2ccc(C)cc2)cc1,15.4,-3.8,-6.1,.,-0.1,48.3*
CC(C)N1C(=O)CCC1C(=O)O (stereo not drawn),11.5,.,5.5,-0.4,-0.2,33.0*
C[C@H](CO)N1C[C@H](C)[C@H](CN(C)C(=O)Nc2ccc3c(c2)OCO3)Oc2ccc(NC(=O)Cn3cnnn3)cc2CC1=O,0.1[16.7 µM],5.5,-0.2,.,0.7,41.7*
CCOc1ccc(OCC(=O)N(C)c2c(N)n(Cc3ccccc3)c(=O)[nH]c2=O)cc1,-6.0,.,2.4,2.9,.,24.7*
Cc1ccc(S(=O)(=O)Nc2ccc3c(c2)C(=O)N([C@H](C)CO)C[C@H](C)[C@@H](CN(C)Cc2ccc4c(c2)OCO4)OCCCC[C@H](C)O3)cc1,-9.6[16.7 µM],.,1.3,.,1.7,?
COc1cc(NC(=O)C2CCCN(c3ncnc4c3nc3n4CCCCC3)C2)cc(OC)c1OC (stereo not drawn),-4.7,-36.1,-26.4,3.8,-7.5,0.3
N#Cc1c(N)n(C2OC(CO)C(O)C2O)c2ncnc(N)c12 (stereo not drawn),84.1*,.,9.6,34.2*,.,5.8
CO[C@H]1CN(C)C(=O)c2ccc(NC(=O)C3CC3)cc2OC[C@@H](C)N(C(=O)c2cccnc2)C[C@@H]1C,.,-6.5,2.5,-6.0,7.3,-6.8
CC(NNC(=S)N1CCCCCC1)c1ccc2ccccc2n1 (stereo not drawn),68.8*,.,0.5,4.6,.,?
COc1ccc(-c2ccc([C@H]3[C@@H](CO)N4CCCCN(CC5CCOCC5)C[C@H]34)cc2)cc1,.,9.0,-0.8,.,2.0,33.1*
C[C@@H]1CN([C@H](C)CO)C(=O)c2cc(C#Cc3cccc(F)c3)cnc2O[C@@H]1CN(C)C(=O)C1CCCCC1,10.2[16.7 µM],-5.2,-14.3,.,-0.7,-10.1
